ASAP1 GAP inh = blocks human ASAP1-stimulated Arf1 GTP hydrolysis; Q9ULH1; AID 624377; GDP FP detection; 360,000 compounds, 0.19% hits; inhibition, % at 16.5 µM; in the data active = inhibition above about 25%;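 note: 0% = vehicle with enzyme and substrate and 100% = no enzyme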
Calb FLC = affects C. albicans growth with fluconazole. C. albicans CaCi-2 + fluconazole, Alamar Blue growth, 48 h. growth inhibition, % (no concentration beside the values). 300,000 compounds, 0.57% hits. AID 1979;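 active = growth inhibition above about 58% in most replicates, limit read from the data, passing the limit was not always enough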;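 note: all wells also contain fluconazole at 8 µg/ml as a sub-toxic cotreatment; 0% = median of DMSO wells and 100% = median of geldanamycin control wells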
sPLA2-III inh = Blocks human group III sPLA2 activity; QFRET BODIPY PC-A2 liposome hydrolysis, fluorescence; inhibition, % at 12.2 µM; 370,000 compounds, 0.56% hits; AID 743126;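 active = inhibition above mean plus 3 SD of compounds lying within the high and low control bounds, cut at about 19% in these data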;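 note: 0% = median of test compound wells and 100% = no enzyme DMSO wells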
ARFGAP1 inhibitor = rat ARFGAP1 inhibition. Q62848. Arfgap1-stimulated ARF1 GTP hydrolysis, GDP FP detection. inhibition, % at 16.5 µM. 360,000 compounds, 0.26% hits;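 active = inhibition above a per-plate limit, mean inhibition of low control wells plus 3 SD, cut at about 25% in these data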;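 note: 0% = DMSO wells with enzyme and 100% = wells lacking Arfgap1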
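System: truncated rat Arfgap1 GAP domain / Benchmarks: high control wells lacking Arfgap1, low control full reaction with DMSO / Times: compound-enzyme preincubation 20 min, reaction 120 min, detection 60 min, 25 °C / Repeats: one replicate per compound / Also added: human ARF1(Δ1-17)-GTP substrate / Measured by: Tracer-displacement fluorescence polarization with EDTA stop, 620/688 nm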
SKKanGAS inh = inhibitors of SKKanGAS S. pyogenes growth in kanamycin (SK-promoter or general growth effect); inhibition, % at 7.5 µM; 300,000 compounds, 1.3% hits; BacTiter-Glo, 6 h;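 active = mean replicate score, as percent of positive control median, at least 50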;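 note: strain carries kanamycin resistance gene driven by streptokinase promoter and grows in 40 µg/ml kanamycin; loss of luminescence reflects streptokinase promoter inhibition or plain growth inhibition; 0% = median of DMSO wells and 100% = positive control at its reference dose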
ARFGAP1 confirm = rat ARFGAP1 inhibition, confirmed | 890 compounds, 30% hits | shares compounds with ARFGAP1 inhibitor | ARFGAP1-stimulated ARF1 GTP hydrolysis, GDP tracer FP | AID 651608 | inhibition, % at 16.5 µM;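 active = average inhibition over triplicates above the hit cutoff set in the earlier primary screen, cut at about 25% in these data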;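 note: 0% = Arfgap1 plus ARF1-GTP with DMSO and 100% = wells lacking Arfgap1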
Target sequence (Q62848 whole entry, looked up): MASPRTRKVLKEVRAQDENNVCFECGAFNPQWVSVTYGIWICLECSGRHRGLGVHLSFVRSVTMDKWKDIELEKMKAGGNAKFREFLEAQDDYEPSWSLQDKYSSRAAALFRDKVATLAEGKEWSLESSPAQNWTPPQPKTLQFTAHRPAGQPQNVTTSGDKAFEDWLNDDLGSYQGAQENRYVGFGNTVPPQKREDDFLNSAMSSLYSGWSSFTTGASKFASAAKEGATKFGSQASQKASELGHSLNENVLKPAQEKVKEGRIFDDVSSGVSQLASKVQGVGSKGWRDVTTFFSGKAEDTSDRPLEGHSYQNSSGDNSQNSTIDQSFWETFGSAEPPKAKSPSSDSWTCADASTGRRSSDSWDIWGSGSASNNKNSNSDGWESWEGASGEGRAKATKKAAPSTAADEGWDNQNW
An asterisk follows results filed as active; . = not tested or not shown. The list is not random: actives were taken first. Their share in the collection is about 2.3%.

SMILES	ASAP1 GAP inh	Calb FLC	sPLA2-III inh	ARFGAP1 inhibitor	SKKanGAS inh	ARFGAP1 confirm
CN(C(=O)c1ccc(NC(=O)Cc2cccc(NC(=O)C3CCN(C(=O)CCc4ccccc4)CC3)c2)cc1)C1CC1	14.4	.	-9.8	1.7	.	.
COCCC1CCCCN1C(=O)c1cc(COc2cccc(C(C)=O)c2)on1 (stereo unspecified)	8.2	0.2	-2.0	25.4*	-6.1	-11.0
O=C(N/N=C/C=C\c1ccccc1[N+](=O)[O-])c1cc(-c2ccc3ccccc3c2)n[nH]1	-1.8	25.6	-1.1	30.0*	20.1	22.4
COc1ccc(CCN(Cc2cccs2)S(=O)(=O)c2ccccc2)cc1OC	.	.	-9.2	.	.	.
O=C(Nc1ccc(S(=O)(=O)N2CCOCC2)cc1)c1cc(-c2cc(Cl)ccc2O)n[nH]1	6.5	-1.4	-24.0	41.0*	33.2	28.9*
OC(c1ccc(-c2ccccc2)cc1)c1ncc(-c2ccc(C(F)(F)F)cc2)[nH]1 (stereo unspecified)	6.8	.	-11.5	39.3*	.	21.7
COC(=O)[C@]12C[C@H](CC(=O)NCC3CCCCC3)C(=O)N(CCC3=CCCCC3)C1=C[C@H](C1CCCC1)O[C@@H]2C	.	.	-15.8	.	.	.
O=C(CNS(=O)(=O)c1ccc(Br)cc1)N1CCN(c2ccc(F)cc2)CC1	8.5	9.5	-9.8	27.7*	-9.4	2.5
CCCc1cc(=O)[nH]c(SCC(=O)N2CCN(S(=O)(=O)c3ccccc3)CC2)n1	-2.6	14.6	-1.3	7.6	3.2	.
COc1ccc(NC(=O)Nc2ccc(F)cc2)cn1	-3.5	2.5	2.4	25.2*	4.3	3.4
O=c1cc(O)c2sc3nc(-c4ccccc4)cc(C(F)(F)F)c3c2[nH]1	5.2	25.6	-0.9	4.9	28.0	.
CC(C)(C)NC(=S)NNC(=O)c1ccc2ncccc2c1	-4.5	0.8	13.5	-2.6	-2.0	.
O=C(O)CC1(C(=O)O)CC2C=CC1C2 (stereo unspecified)	7.9	.	5.0	25.3*	.	0.6
OC(CN1c2ccccc2Sc2ccccc21)Cn1nnc2ccccc21 (stereo unspecified)	-7.9	18.0	0.6	3.8	20.3	.
O=C(COC(=O)/C=C/c1ccc2ccccc2n1)NNC(=O)c1ccccc1	-15.9	.	-8.5	48.7*	.	-0.6
COC(=O)C[C@@H]1CC[C@@H]2[C@@H](COc3ccc(NC(=O)c4ccc(F)cc4)cc3C(=O)N2C)O1	.	.	0.9	.	.	.
COc1ccc(-n2c(SCCNCCO)nc3sc4c(c3c2=O)CCCC4)cc1	9.2	8.8	-5.1	32.0*	-4.7	22.2
CC(C)Cc1nnc(NC(=O)c2cccc(S(=O)(=O)N3CCOCC3)c2)s1	-10.8	.	1.3	-6.8	.	.
Cc1ccccc1C(=O)n1ccc2ccc(-c3ccc4ccn(Cc5ccccc5)c4c3)cc21	.	.	-0.4	.	.	.
CCCC(=O)N1CCCC1(C)C(=O)Nc1ccc(-n2cccc2)cc1 (stereo unspecified)	-2.5	.	2.2	24.6*	.	-7.1
COC(=O)C1CN(Cc2ccc(Cl)cc2)CCS(=O)(=O)N1Cc1cn(Cc2ccc(OC)cc2)nn1 (stereo unspecified)	.	.	-6.3	.	.	.
O=C(CN(Cc1ccc(F)cc1)C(=O)c1csnn1)NCc1ccccc1	-1.0	-3.8	1.6	3.8	-1.1	.
C[C@@H]1C[C@H]2[C@@H]3CCC4=CC(=O)C=C[C@]4(C)[C@@]3(F)[C@@H](O)C[C@]2(C)[C@@]1(O)C(=O)CO	-0.9	-4.1	-5.5	29.3*	0.3	-3.3
COc1ccc(CCNC(=S)N2CCN(S(=O)(=O)c3ccc(C)cc3)CC2)cc1	4.9	2.4	-10.7	26.9*	-1.2	3.7
CN1/C(=C/C2CC(=O)NC2=O)C(C)(C)c2ccccc21 (stereo unspecified)	-0.4	.	5.4	30.6*	.	-4.5
CCNc1nc(NCc2ccccc2)nc(SCC(=O)Nc2ccccc2)n1	4.8	3.4	-15.3	26.5*	5.3	7.8
Cc1cc(NC(=O)c2ccc(NS(=O)(=O)c3ccccc3F)cc2)no1	.	.	0.8	.	.	.
Nc1nc(-c2cccnc2)nc(N2CCCCC2)n1	-8.8	11.4	-4.6	5.2	0.1	.
CCOc1ccc2oc(C(=O)OCC(=O)N3CCCC(C)C3)c(C)c2c1 (stereo unspecified)	18.9	.	-2.0	33.3*	.	33.3*
C/C(=N\N1C(=O)c2ccccc2NC1c1ccccc1)c1ccccc1O (stereo unspecified)	-6.8	23.4	-1.0	27.0*	-7.2	-1.5

Assay outcomes from PubChem.
